Experimental data from different studies.
Compare with care: the assays were run in different laboratories.
Target: Muscarinic acetylcholine receptor M1 (CHRM1, Homo sapiens, UniProt P11229)
Tested at: 10 µM
Residues used in one study (P11229 1-460): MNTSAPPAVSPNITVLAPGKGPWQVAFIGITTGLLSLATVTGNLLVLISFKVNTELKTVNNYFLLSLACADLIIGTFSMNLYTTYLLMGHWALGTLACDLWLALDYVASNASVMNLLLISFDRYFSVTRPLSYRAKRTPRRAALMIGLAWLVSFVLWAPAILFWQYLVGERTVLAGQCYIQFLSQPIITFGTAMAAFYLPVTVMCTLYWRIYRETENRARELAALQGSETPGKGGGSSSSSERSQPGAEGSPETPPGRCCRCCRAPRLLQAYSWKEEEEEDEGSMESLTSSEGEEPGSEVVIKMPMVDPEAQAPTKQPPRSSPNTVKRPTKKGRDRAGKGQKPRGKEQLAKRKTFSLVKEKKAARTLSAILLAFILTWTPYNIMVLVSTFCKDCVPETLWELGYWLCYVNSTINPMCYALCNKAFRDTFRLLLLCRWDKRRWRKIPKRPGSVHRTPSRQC

SMILES	effect on	method	inhibition
N#Cc1cc(Cn2c(N3CCCC3)nc3ccccc32)ccc1F	ligand displacement		-15.5%
CCN(Cc1ccccc1C(F)(F)F)C(=O)C1CCN(S(=O)(=O)c2ccc3[nH]ncc3c2)CC1	ligand displacement	radioligand	1%
CCCNc1nc2ccccc2n1Cc1ccc(Cl)cc1	ligand displacement		-16.1%
CCN(CC)c1ccc(C2Nc3ccc(C(=O)c4ccccc4)cc3NC3=C2C(=O)CC(C)(C)C3)cc1 (centres unmarked)	ligand displacement	radioligand	-4%
O=C(c1ccc(Cl)cc1)N(Cc1ccccc1)C1CCCCC1	cell-free assay		-25.8%
O=C1N=C(N2CCCCN2)S/C1=C\c1ccc(F)cc1O	ligand displacement	radioligand	< 10%
Oc1cccc(Nc2nc(-c3ccc(F)cc3F)cs2)c1	cell-free assay		-66%
O=C(Nc1ccc(S(=O)(=O)N2CCC(Cl)CC2)cc1)c1ccc([N+](=O)[O-])o1	ligand displacement	radioligand	2%
